Assay [1] deals with HaCaT. In words: Mitotic arrest in human HaCaT cells at 5 uM after 24 hrs using propidium iodide by flow cytometry. The assay is classed as functional, cell-based. The method, boiled down:
(§1)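 Exponentially growing cells given 5×10^-6 M for 24 h, with 0.5% DMSO vehicle control. Cells detached with gentle Accutase, then stained in suspension with propidium iodide 0.05 mg/mL in citrate buffer with Nonidet P40 for 1 h at 4 °C. FACS on 20,000 cells for G1/S/G2/M distribution; run in triplicate.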

Assay [2] is described as follows: Induction of morphological changes in human SKv-a cells assessed as loss of radial distribution of structured microtubules at 10 '-6 M by confocal microscopy. In kind it is functional, cell-based. Put shortly: (§2)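 Cells were fixed and immunostained for beta-tubulin with a monoclonal antibody, then detected with goat anti-mouse FITC secondary. Confocal optical sections were taken at ×63 objective magnification. Vehicle-treated controls were imaged in parallel.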

The subject of assay [3] is SKv-a. Put plainly: Induction of morphological changes in human SKv-a cells assessed as cell rounding at 10 '-6 M by confocal microscopy. The assay is classed as functional, cell-based. The method, boiled down: as §2
Assay [4] deals with SKv-a. In words: Induction of microtubule depolymerization in human SKv-a cells at 10 '-6 M by confocal microscopy. The assay is classed as cell-based.
The nature of assay [5]: Inhibition of sheep brain tubulin assembly compound incubated for 10 mins at 37 degC followed by 5 mins incubation at 0 degC by turbidimetry. On the set-up: species or system Ovis aries.
Assay [6] has as its system HaCaT. In words: Antiproliferative activity against human HaCaT cells assessed as cell viability by MTT assay. The assay is classed as functional, cell-based. The method, boiled down:
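MTT read-out of metabolic activity, taken as the number of viable cells remaining after 72 h continuous exposure of cultured keratinocytes.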

Assay [7] deals with HaCaT. Put plainly: Induction of microtubule depolymerization in human HaCaT cells at 10 '-6 M by confocal microscopy. The assay is classed as cell-based.
Assay [8] relates to HaCaT. Put plainly: Induction of morphological changes in human HaCaT cells assessed as cell rounding at 10 '-6 M by confocal microscopy. The assay is classed as functional, cell-based. The method, boiled down:
as §2

Assay [9] deals with HaCaT. In words: Induction of morphological changes in human HaCaT cells assessed as loss of radial distribution of structured microtubules at 10 '-6 M by confocal microscopy. The assay is classed as functional, cell-based. Put shortly:
as §2

Assay [10] concerns SKv-a. In words: Mitotic arrest in human SKv-a cells at 5 uM after 24 hrs using propidium iodide by flow cytometry. The assay is classed as functional, cell-based. Put shortly: as §1
For assay [11], the system named is SKv-a. In words: Induction of morphological changes in human SKv-a cells assessed as cell detachment at 10 '-6 M by confocal microscopy. In kind it is functional, cell-based. The method, boiled down:
as §2

Assay [12] has as its system HaCaT. Put plainly: Induction of morphological changes in human HaCaT cells assessed as cell detachment at 10 '-6 M by confocal microscopy. In kind it is functional, cell-based. The method, boiled down:
as §2

Another assay is filed under the species Ovis aries. Put plainly: Inhibition of sheep brain tubulin assembly at 32 uM incubated for 10 mins at 37 degC followed by 5 mins incubation at 0 degC by turbidimetry.

The source made the active and inactive calls. The rule behind the calls is not given here.

Take `COc1cc(/C=C\c2cc3ccccc3s2)cc(OC)c1OC`: the outcome (in the assay on HaCaT [1]; in assay [2]; with SKv-a [3]; in the assay on SKv-a [4]; in the assay with HaCaT [7]; in the assay on HaCaT [8]) was Active. Moreover, the result in the assay with HaCaT [9], in the assay on SKv-a [10], with SKv-a [11] and in the assay on HaCaT [12] was Active. For the same molecule, the IC50 in assay [5] was 2.6 µM; with HaCaT [6], 16 nM.

As to `COc1ccc(/C=C\c2cc(OC)c(OC)c(OC)c2)cc1O` [COMBRETASTATIN A4], the result in the assay with SKv-a [4] and in the assay with HaCaT [7] was Active. The IC50 with HaCaT [6] was 1 nM.

On to `COc1cc(/C=C\c2cc3ccccc3o2)cc(OC)c1OC`, for which, in assay [5], inhibition was half-maximal at 9.6 µM (IC50).

For the molecule `COc1cc([C@@H]2c3cc4c(cc3C[C@H]3COC(=O)[C@@H]32)OCO4)cc(OC)c1OC` [DESOXYPODOPHYLLOTOXIN], the 50% inhibitory concentration (IC50) in assay [5] came out at 1.7 µM.

Regarding `COc1cc2c(c(OC)c1OC)-c1ccc(OC)c(=O)cc1[C@@H](NC(C)=O)CC2` [COLCHICINE], the outcome (in assay [2]; in the assay with SKv-a [3]; in the assay on SKv-a [4]; with HaCaT [7]; with HaCaT [8]; in the assay with HaCaT [9]) was Active. Further, the result in the assay with SKv-a [11] and in the assay with HaCaT [12] was Active. Also, the IC50 with HaCaT [6] is 12 nM.

Turning to `COc1cc(/C=C\c2cc3ccccc3[nH]2)cc(OC)c1OC`, the half-maximal inhibitory concentration (IC50) in [5] amounted to 21 µM.

Take `COc1cc(/C=C/c2cc3ccccc3s2)cc(OC)c1OC`: the result in the assay on HaCaT [1], in the assay on SKv-a [4], in the assay with HaCaT [7] and with SKv-a [10] was Active. This molecule also had an IC50 in [5] of 8.4 µM.

`COc1cc(/C=C/c2cc3ccccc3o2)cc(OC)c1OC`: the inhibition in the assay listed under Ovis aries was determined as 23%.

For the origin of these results see ChEMBL document CHEMBL2203287, “Synthesis and biological evaluation of novel heterocyclic derivatives of combretastatin A-4” (Bioorg Med Chem Lett, 2012).
